Assay results collected from several papers.
Compare with care: the assays were run in different laboratories.
Observed: cell growth or viability

The IC50 of `O=c1cc(OCc2cc(-c3ccccn3)no2)c2ccccc2o1` is reported as > 100 µM (DND41; MTS; 72 h).
`C[C@H]1CNCCCN1c1nccc(-c2noc([C@@]3(C)CCCc4sc(N)c(C#N)c43)n2)n1` has an EC50 of > 1 µM (NCI-H727; 5 days).
`Cc1nc(Nc2ncc(C(=O)Nc3c(C)cccc3Cl)s2)cc(N2CC[C@H](O)C2)n1` gave an IC50 of > 10 µM (JeKo-1; ATP luminescence; 72 h).
`O=c1cc(OCc2cc(-c3ccccc3)no2)c2ccccc2o1` has an IC50 of > 100 µM (DND41; MTS; 72 h).
`C[C@H]1CN(C)CCN1c1nccc(-c2noc3c2CCC[C@@]32CCCc3sc(N)c(C#N)c32)n1` has an EC50 of 0.304 µM (NCI-H727; 5 days).
The IC50 of `COc1cc(C2C3=C(COC3=O)N(CCO)c3cc4c(cc32)CCC4)cc(OC)c1OC` (centres unmarked) is reported as 5.5 µM (MCF-12A; ATP luminescence; 48 h).
For `C[C@H]1CNCCCN1c1nccc(-c2noc3c2CCC[C@@]32CCCc3sc(N)c(C#N)c32)n1`, the EC50 was 0.399 µM (NCI-H727; 5 days).
With `CCOC(=O)c1c(-c2ccc(OC)cc2)oc2ccc(OCc3cn(Cc4ccccc4)nn3)c(CN3CCCCC3)c12` the IC50 was 37.9 µM (J774.A1; resazurin; 18 h).
With `CCOc1ccc(-c2cc(C(=O)O)c(-c3ccc(Cl)cc3)o2)cc1` the EC50 was 87 µM (WM 266-4; MTT; 48 h).
With `FC(F)(F)c1ccc(-c2cc(CNc3cccc4cccnc34)on2)cc1` the IC50 was 82.3 µM (DND41; MTS; 72 h).
`C[C@H](Oc1nccc(-c2noc([C@@]3(C)CCCc4sc(N)c(C#N)c43)n2)n1)[C@@H]1CCCN1C` has an EC50 of 0.271 µM (NCI-H727; 5 days).
`C#CCOc1ccc2oc(-c3ccc(OC)cc3)c(C(=O)OCC)c2c1CN1CCCCC1` gave an IC50 of 8.2 µM (J774.A1; resazurin).
`O=c1cc(OCc2cc(-c3ccc(C(F)(F)F)cc3)no2)c2ccccc2o1` has an IC50 of > 100 µM (DND41; MTS; 72 h).
With `COc1cccc2c1C(=O)c1c(O)c3c(c(O)c1C2=O)C[C@@](O)(C(=O)CO)C[C@@H]3O[C@H]1C[C@H](N)[C@H](O)[C@H](C)O1` the IC50 was 0.32 µM (SU-DHL10; ATP luminescence; 72 h).
